CXCR6 block: CXCR6 receptor inhibitors, primary screen, cell-based, beta-arrestin, luminescence, CHO-K1 PathHunter, 1536-well | C-X-C chemokine receptor type 6 (Homo sapiens), O00574 | inhibition, % at 20 µM | 360,000 tested, 0.36% active | AID 602244, 2012; in the data active = inhibition above about 34%, passing the limit was not always enough;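 note: antagonist mode with CXCL16 agonist at 10 nM final; 0% = 10 nM CXCL16 with DMSO and 100% = unstimulated wells without agonist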
APJ antagonist: antagonists of human apelin receptor APJ, primary screen, CHO-K1 cells, beta-arrestin complementation, luminescence | P35414 | 330,000 tested, 0.32% active | AID 2521, 2010 | inhibition, % at 20 µM;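 active = inhibition above about 40% at 20 µM, limit read from the data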;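 note: cells challenged with 10 nM apelin-13 agonist together with compound; plate controls were apelin-13 plus DMSO wells for no effect and DMSO wells lacking apelin-13 for full effect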
EBI2 antag: EBI2 receptor antagonists, beta-arrestin recruitment, primary screen, cell-based, luminescence, 7a,25-OHC stimulation, uHTS; AID 651636, 2012; G-protein coupled receptor 183 (Homo sapiens), P32249; 360,000 tested, 0.81% active; inhibition, % at 5 µM; 7a,25-OHC stimulated; in the data active = inhibition above about 38%;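 note: enzyme fragment complementation signal reports receptor beta-arrestin coupling in cells; 0% = agonist plus DMSO wells and 100% = wells without agonist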
CCR6 antag: CCR6 receptor antagonists, primary screen, cell-based, CHO-K1, luminescence, beta-arrestin, uHTS | C-C chemokine receptor type 6 (Homo sapiens), P51684 | CHO-K1 CCR6 PathHunter beta-arrestin, CCL20-stimulated | inhibition, % at 20 µM | 340,000 tested, 0.49% active | AID 493098, 2011;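 active = compounds whose inhibition of the agonist-driven luminescence signal at 20 µM reaches about 50%, limit read from the data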;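 note: cells stimulated with CCL20 at 14 nM final; plate controls were DMSO with CCL20 for no effect and DMSO without agonist for full effect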
Target sequence (P51684 whole entry, looked up): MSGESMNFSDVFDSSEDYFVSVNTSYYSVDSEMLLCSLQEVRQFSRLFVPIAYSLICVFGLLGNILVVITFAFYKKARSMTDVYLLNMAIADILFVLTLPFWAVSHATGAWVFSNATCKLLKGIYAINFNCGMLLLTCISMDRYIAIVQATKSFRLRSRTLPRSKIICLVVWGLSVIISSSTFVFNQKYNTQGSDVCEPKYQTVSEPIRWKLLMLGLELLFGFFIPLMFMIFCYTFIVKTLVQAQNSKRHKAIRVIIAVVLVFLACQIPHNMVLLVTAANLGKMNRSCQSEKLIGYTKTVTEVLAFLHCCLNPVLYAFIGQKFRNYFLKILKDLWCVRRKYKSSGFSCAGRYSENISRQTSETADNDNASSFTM
APJ agonist: agonists of human apelin receptor APJ, primary screen, CHO-K1 cells, PathHunter beta-arrestin, luminescence; P35414; 0% DMSO wells, 100% apelin; activation, % at 20 µM; 330,000 tested, 0.11% active;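 active = activation more than six SD over the plate average, tested at 20 µM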;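 note: 0% = DMSO alone and 100% = apelin-13 at 10 nM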
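Incubation: overnight seeding, 90 min compound at 25 °C, 1 h detection; test system: PathHunter CHO-K1 APJ (AGTRL-1) beta-arrestin reporter cells; amount: 1000 cells/well; doses: one dose, 20 µM compound, 1% DMSO; measured by: beta-gal luminescence; measure: agonist-driven arrestin binding to APJ; benchmarks: negative DMSO alone, positive Apelin-13 at 10 nM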
APJ antag conf: APJ antagonists blocking beta-arrestin recruitment, confirmation, cell-based, luminescence, single concentration, uHTS hits; shares compounds with APJ antagonist; antagonist mode; inhibition, % at 20 µM; 950 tested, 66% active; in the data active = inhibition above about 50%
Active calls of the source: *; nt = not tested or not shown. An excerpt weighted towards active compounds, which were near 1.5% of everything screened.

SMILES	CXCR6 block	APJ antagonist	EBI2 antag	CCR6 antag	APJ agonist	APJ antag conf
CCOc1cc(/C=C2\CCC/C(=C\c3cc(Cl)c(O)c(OCC)c3)C2=O)cc(Cl)c1O	60*	58*	40	51*	-8	111*
Cc1cc(=O)n2nc(N3CCCC(C(=O)NCc4ccco4)C3)sc2n1 (stereo unspecified)	5	50*	5	-2	-4	16
CN1C(=O)CSC1=Nc1cccc(Cl)c1	8	12	-1	9	-2	nt
COc1ccc(/C=C/C(=O)N2CCOCC2)cc1OC	3	12	-3	4	-2	nt
Cc1ccccc1NC(=O)NC1(C(=O)NCC2CCCO2)CCCCC1 (stereo unspecified)	-10	9	-5	-7	-3	nt
O=C(c1ccncc1)N1CCN(c2ccc(F)cc2)CC1	-4	6	-4	-3	-2	nt
COc1ccc(S(=O)(=O)Nc2ccc(C(N)=O)cc2)cc1C(=O)N1CCCCCC1	-1	-2	0	13	0	nt
COc1cccc(OCC(=O)N2CCC3(CC2)CC(=O)c2ccccc2O3)c1	5	4	36	12	-7	nt
Cc1ccc(NC(=O)Nc2ccc3c(c2)OCO3)c(Br)c1	-1	41*	-3	10	4	16
CNC(=O)c1nc[nH]c1C(=O)NC	-8	5	-3	1	1	nt
CCOc1cccc(/C=C/c2ccc3cccc(O)c3n2)c1OC	24	43*	13	31	-9	72*
Oc1c(C(c2ccccc2Cl)N2CCCC2)ccc2cccnc12 (stereo unspecified)	24	56*	51*	43	-7	56*
C=CCNC(=S)N/N=C(\C)c1ccccn1	20	67*	38	50	-6	48
CN(C)c1cccc(C(=O)NNC(=O)CN2C(=O)C3CC=CCC3C2=O)c1 (stereo unspecified)	0	6	1	12	-3	nt
COc1cccc(N(CC(=O)NCCSc2ccccn2)S(=O)(=O)c2ccccc2)c1	0	8	7	24	0	nt
COc1ccccc1N1CC(C(=O)Nc2ccc(S(=O)(=O)N3CCCC3)cc2)CC1=O (stereo unspecified)	-2	3	-8	-3	-1	nt
COc1ccc(S(=O)(=O)N(CC(=O)NCC2CCCO2)C2CCCCC2)cc1OC (stereo unspecified)	-4	15	-11	8	-3	nt
Cn1c(=O)c2c(nc(N3CCNCC3)n2Cc2cccc3ccccc23)n(C)c1=O	47*	57*	35	62*	-17	99*
Cc1cc(C(=O)NNc2ccc(C)c(C)c2)no1	17	42*	3	22	-12	114*
COc1ccc(C(=O)N/C(=C\c2cn(C)c3ccccc23)C(=O)NCCCN2CCOCC2)cc1	5	-23	4	1	-4	nt
CCOC(=O)NC(=O)CSc1ccc(S(=O)(=O)N(C)C2CCCCC2)cn1	-8	-8	7	6	0	nt
N#Cc1cnc(Nc2nc3ccccc3o2)nc1-c1ccccc1	16	52*	18	55*	-12	-2
O=C(NCCOC(=O)c1cccs1)c1cccnc1	3	65*	3	-9	-4	25
COc1ccc(Nc2ccc([N+](=O)[O-])c3nonc23)c(OC)c1	44*	44*	17	60*	-7	78*
O=C1Nc2ccc(F)cc2C12Nc1ccccc1-c1nnc(SCc3ccccc3Cl)nc1O2 (stereo unspecified)	22	53*	19	40	-4	75*
SMILES	CXCR6 block	APJ antagonist	EBI2 antag	CCR6 antag	APJ agonist	APJ antag conf
COc1ccc(CCN2C(=O)CCC2(C)c2nnnn2Cc2ccccc2)cc1OC (stereo unspecified)	-1	nt	-12	nt	nt	nt
CC(C)c1nc(C#N)c(NN)o1	19	42*	-1	33	-11	66*
O=C(O)c1cccc(Nc2ccc([N+](=O)[O-])c3nonc23)c1	36	41*	9	58*	-6	78*
O=C1Nc2ccccc2C1=Nc1ccc(Br)cc1	42*	63*	16	69*	-14	147*
Cc1ccc(C)c(C(C)NC(=S)NCc2ccc(F)cc2)c1 (stereo unspecified)	-9	6	-1	17	8	nt
CCOC(=O)C1=C(C)N=c2s/c(=C/c3cccc([N+](=O)[O-])c3O)c(=O)n2C1c1cc(OC)c(OC)c(OC)c1 (stereo unspecified)	34	40*	-1	55*	-7	90*
Cc1ccc(C(=O)COC(=O)CCN2C(=O)C3C4C=CC(C5CC45)C3C2=O)cc1 (stereo unspecified)	-8	-24	2	0	-4	nt
Oc1cccc2ccc(/C=C/c3ccccc3Cl)nc12	35	46*	21	45	-10	82*
COC(=O)C1=NNC(C(=O)OC)C1c1ccccc1 (stereo unspecified)	-5	nt	0	7	nt	nt
CCOC(=O)c1c(C2COc3ccccc3O2)csc1NC(=O)c1ccco1 (stereo unspecified)	8	43*	23	10	-9	77*
COc1cccc(OCc2nn3c(=O)c(-c4ccccc4)nnc3s2)c1	6	nt	-13	4	nt	nt
COc1ccc(/C=C2/C(=O)N(c3ccccc3)N=C2C)cc1OC	7	47*	8	16	0	7
COCC(=O)N1CCC(Oc2cccc(C(=O)NCc3ccccn3)c2)CC1	-4	43*	-6	0	-3	-5
Cc1ccc(NC(=O)CCC(=O)OCC(=O)c2ccc(Oc3ccc([N+](=O)[O-])cc3)cc2)cc1	6	12	6	7	-3	nt
COc1cc(/C=C2\SC(=S)N(NC(=O)c3ccc(O)cc3)C2=O)ccc1O	42*	56*	17	59*	-8	92*
CN(C)c1ccc(/C=C2\C(=N)N3C(=NC2=O)Sc2cc(S(C)(=O)=O)ccc23)cc1	nt	53*	nt	nt	11	49
COc1ccc(C2=Nc3ccccc3N(C(=O)c3ccc(C(F)(F)F)cc3)C2C(=O)Nc2c(C)cccc2C)cc1 (stereo unspecified)	nt	nt	20	nt	nt	nt
Cc1nn(-c2nc3ccccc3[nH]2)c(N)c1-c1ccc(Cl)cc1	34	46*	27	43	-6	0

Screening results deposited in PubChem by Sanford-Burnham Center for Chemical Genomics.
